Measured values from different studies.
Each line is one published result; the experiments were not run side by side.
Target: Homeodomain-interacting protein kinase 3 (HIPK3, Homo sapiens, UniProt Q9H422)

Cc1cc(NC(=O)c2cccc(S(F)(F)(F)(F)F)c2)cc(-n2ccn3nc(-c4cccnc4)cc23)c1 — remaining binding (cell-free assay, competition with immobilised ligand; 1 µM): 88.8%
c1cncc(-c2cccc(Nc3nccc(NC4CCCCC4)n3)c2)c1 — remaining binding (binding, competition with immobilised ligand; 10 µM): 57%
O=C(O)c1cc(-c2ccc(C3CCNCC3)cc2)c2ccc(-c3ccc(C(F)(F)F)cc3)cc2c1 — remaining binding (cell-free assay, competition with immobilised ligand; 1 µM): 100%
C[C@H]1CCN(c2nccc(-c3cnn4ncccc34)n2)C1 — remaining binding (binding; 1 µM): 61%
O=C(NCc1ncc(C(F)(F)F)cc1Cl)c1ccc2c(c1)C1(CCS(=O)(=O)CC1)[C@@H](C1CC1)N2S(=O)(=O)c1ccc(F)cc1 — remaining binding (cell-free assay, competition with immobilised ligand; 1 µM): 81%
O=C(c1ccc(Nc2ncc(Cl)c(-c3cc4ccccc4s3)n2)cc1)N1CCC(N2CCCC2)CC1 — remaining binding (binding, competition with immobilised ligand; 1 µM): 1.8%
C[C@@H](c1ccc(-n2cnc3c(N)ncnc32)cc1)N1CCc2nn(C)c(Cc3ccccc3)c2C1=O — remaining binding (binding, competition with immobilised ligand; 0.1 µM): 64%
O=C(Nc1ccc(Oc2ccc(F)cc2)cc1)N1CCc2ncccc2[C@H]1c1ccc(F)cc1 — remaining binding (cell-free assay, competition with immobilised ligand; 1 µM): 92%
CCN1CCN(Cc2ccc(C(=O)Nc3ccc(C)c(Oc4ccc5c(c4)CC(=O)N5)c3)cc2C(F)(F)F)CC1 — remaining binding (binding, competition with immobilised ligand; 1 µM): 100%
N[C@@H]1CCN(c2nccc(-c3cnn4ncccc34)n2)C1 — remaining binding (binding; 1 µM): 83%
O=C(NCCCN1CCOCC1)c1ccc(Nc2ncc(Cl)c(-c3ccc(Cl)s3)n2)cc1 — remaining binding (binding, competition with immobilised ligand; 1 µM): 15%
O=C(NCC1CCOCC1)c1n[nH]cc1NC(=O)c1c(F)cccc1F — remaining binding (binding, competition with immobilised ligand; 1 µM): 63%
Cn1nc(C(F)(F)F)cc1-c1cnc(N2CCc3cc(S(=O)(=O)Nc4c(F)cc(Cl)cc4F)cc(N4CCCC4=O)c32)nc1 — remaining binding (cell-free assay, competition with immobilised ligand; 1 µM): 85%
CN(CCCC(F)(F)F)c1nccc(-c2cnn3ncccc23)n1 — remaining binding (binding; 1 µM): 88%
O=C(NCCCN1CCOCC1)c1ccc(Nc2nccc(-c3cc4ccccc4s3)n2)cc1 — remaining binding (binding, competition with immobilised ligand; 1 µM): 39%
CNC(=O)[C@@H]1CC[C@@H](n2c(-c3ccc4cnccc4c3)nc3ccc(C(=O)NCc4cccc(C(N)=O)c4)cc32)C1 — remaining binding (binding, competition with immobilised ligand; 1 µM): 100%
COc1ccnn2ncc(-c3ccnc(N(C)C)n3)c12 — remaining binding (binding; 1 µM): 80%
COc1cnc(Nc2cccc(S(N)(=O)=O)c2)nc1N1CCN(c2ccccc2)CC1 — remaining binding (binding, competition with immobilised ligand; 1 µM): 100%
c1cnn2ncc(-c3ccnc(N4CCC45COC5)n3)c2c1 — remaining binding (binding; 1 µM): 50%
CS(=O)(=O)c1cc(C2(NC(=O)c3cncc4c3cnn4-c3ccc(F)cc3)CC2)ccn1 — remaining binding (cell-free assay, competition with immobilised ligand; 1 µM): 85%
CN(c1nccc(-c2cnn3ncccc23)n1)C1CC1 — remaining binding (binding; 1 µM): 100%
O=C1NC(c2ccccn2)Sc2ccccc21 (stereo not shown) — remaining binding (cell-free assay, competition with immobilised ligand; 1 µM): 86%
